The text below walks through data of ChEMBL document CHEMBL3085699, “Design, synthesis, and biological evaluation of indole-2-carboxamides: a promising class of antituberculosis agents” (J Med Chem, 2013).

SMILES strings stand for the structures. In brackets after ≈: the same amount, converted by molar mass. Activity calls are given as the source filed them. The rule behind the calls is not given here.

The subject of series [1] is Mycobacterium tuberculosis. Nature of the series: Antimicrobial activity against Mycobacterium tuberculosis H37Rv ATCC 27294 after 5 days by three-fold serial dilution assay. The settings on record: H37Rv ATCC 27294, 120 h. The format is functional. In a few lines:
(§1)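 H37Rv grown in 7H9 broth with 0.05% Tween 80 and 10% ADS. Compounds in 90% DMSO, three-fold serially diluted in duplicate. Early-log culture diluted to OD600 0.02 was added, then incubated at 37 °C for 5 days. Growth read by absorbance. MIC50 (50% growth inhibition) taken from non-linear curve fits. Isoniazid ran as internal control in every assay.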

A short description of series [2]: Intrinsic clearance in rat liver microsomes by LC/MS/MS analysis. The format is ADME. The settings on record: read-out: CLH. The method, boiled down:
(§2)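 Compound depletion in liver microsomes of the named species, measured by LC/MS/MS. In vitro half-life gave hepatic extraction ratio and predicted metabolic clearance.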
A general note: Liver microsomes are a subcellular fraction often used to study metabolism.

Series [3] is described as follows: Intrinsic clearance in human liver microsomes by LC/MS/MS analysis. The format is ADME. The note with it: read-out: CLH. The method, boiled down: as §2
A short description of series [4]: Aqueous solubility of the compound at pH 6.8 after 24 hrs by high-throughput equilibrium solubility assay. In kind it is physicochemical. The note with it: buffer. The method, boiled down:
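Miniaturized shake-flask equilibrium method. DMSO stock removed by centrifugal evaporation, aqueous buffer added, shaken 24 h. Plunger pushed through a filter membrane, shaken a further 30 min, and filtrate quantified by HPLC.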

A short description of series [5]: Intrinsic clearance in mouse liver microsomes by LC/MS/MS analysis. In kind it is ADME, Microsome. The note with it: read-out: CLH. The method, boiled down: as §2
A short description of series [6]: Elimination half life in mouse at 25 mg/kg, po by LC/MS analysis. The note with it: in vivo, read-out: beta t1/2 (converted). Set-up: dose 25 mg/kg, route oral. In kind it is ADME, organism-based. The method, boiled down:
(§3)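 Mice dosed p.o. at 25 mg/kg (2.5 mg/mL) or i.v. at 5 mg/kg (1 mg/mL). Vehicles varied: propanediol/solutol in pH 4.6 acetate buffer, or microemulsion/Cremophor-based mixes. Blood taken 0.08–24 h (i.v. first point 0.02 h), three mice per time point. Plasma extracted with acetonitrile:methanol:acetic acid and quantified by LC/MS/MS (LLOQ 1–3 ng/mL). Noncompartmental analysis of mean profiles; F from dose-corrected p.o./i.v. AUC.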

Series [7] in a line: AUC (0 to 24 hrs) in mouse at 5 mg/kg, iv and 75 mg/kg, po by LC/MS analysis. In kind it is ADME, organism-based. The settings on record: plasma.
Series [8] in a line: Oral bioavailability in mouse at 25 mg/kg by LC/MS analysis. The format is ADME, organism-based. The settings on record: in vivo. The method, boiled down: as §3
Series [9] can be described thus: Cmax in mouse at 25 mg/kg, po by LC/MS analysis. The format is ADME, organism-based. Set-up: dose 25 mg/kg, route oral. The settings on record: in vivo. In a few lines: as §3
A short description of series [10]: Elimination half life in mouse at 5 mg/kg, iv and 75 mg/kg, po by LC/MS analysis. The format is ADME, organism-based. The note with it: in vivo, read-out: beta t1/2 (converted).
The test system of series [11] is Mycobacterium tuberculosis. Nature of the series: Antitubercular activity against Mycobacterium tuberculosis H37Rv infected in Balb/c mouse model assessed as log CFU reduction at 75 mg/kg, po qd administered for 28 days relative to untreated control. The format is functional. In a few lines: (§4)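 Balb/c mice infected intranasally on day 0 with 10^3 H37Rv bacilli. Oral dosing, once daily, 7 days a week for 28 days, began 7 days post-infection at 25 or 75 mg/kg; ethambutol 100 mg/kg served as positive control. Lungs removed aseptically and homogenized. CFU counted by serial dilution plating on 7H11 agar; log lung CFU compared with untreated controls.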

A short description of series [12]: Elimination half life in mouse at 5 mg/kg, iv by LC/MS analysis. The format is ADME, organism-based. Details: dose 5 mg/kg, route intravenous. The note with it: in vivo, read-out: beta t1/2 (converted). The method, boiled down: as §3
Series [13] is described as follows: Clearance in mouse at 5 mg/kg, iv by LC/MS analysis. In kind it is ADME, organism-based. Details: dose 5 mg/kg, route intravenous. The note with it: in vivo. The method, boiled down: as §3
Series [14] in a line: AUC (0 to 24 hrs) in mouse at 25 mg/kg, po by LC/MS analysis. In kind it is ADME, organism-based. Details: time < 24 hr, dose 25 mg/kg, route oral. The note with it: plasma. The method, boiled down: as §3
The test system of series [15] is Mycobacterium tuberculosis. Put plainly: Antitubercular activity against Mycobacterium tuberculosis H37Rv infected in Balb/c mouse model assessed as log CFU reduction at 25 mg/kg, po qd administered for 28 days relative to untreated control. The format is functional. In a few lines: as §4
Another series deals with THP-1. Put plainly: Cytotoxicity against human THP1 cells. The format is cell-based.
Series [16] is described as follows: Volume of distribution at steady state in mouse at 5 mg/kg, iv by LC/MS analysis. The format is ADME, organism-based. Details: dose 5 mg/kg, route intravenous. The note with it: in vivo, read-out: Vdss. The method, boiled down:
as §3

The test system of series [17] is Mycobacterium tuberculosis. Put plainly: Ratio of isoniazid MIC50 to compound MIC50 against Mycobacterium tuberculosis H37Rv ATCC 27294. In kind it is functional. The method, boiled down:
as §1

The test system of series [18] is Mycobacterium tuberculosis. Put plainly: Antitubercular activity against Mycobacterium tuberculosis H37Rv infected in Balb/c mouse model assessed as log CFU reduction at 100 mg/kg, po qd administered for 28 days relative to untreated control. Details: dose 100 mg/kg. In kind it is functional, organism-based. In a few lines:
as §4

The term MIC50 denotes the lowest concentration that inhibits either 50% of growth or 50% of the strains tested, depending on the study. In general, thermodynamic solubility refers to the concentration in solution at equilibrium with solid. Consider `O=C(NC1CCC(F)(F)CC1)c1cc2c(Cl)cc(Cl)cc2[nH]1`, for which, in [1], the MIC50 was found to be 0.85 µM (≈ 0.295 µg/mL). Besides, the microsomal CLint in series [2] turned out to be 38.8 µL/min/mg; in series [3], 7.8 µL/min/mg; in [5] it was 23 µL/min/mg. This molecule also yielded a thermodynamic solubility at 24 h in series [4] of under 4 µM.
The AUC(0-t) is the area under the concentration-time curve up to a stated or last time point. A low value points to less exposure. Broadly, the bioavailability is dose-corrected exposure relative to a reference, in per cent. The Cmax is the highest concentration seen after dosing. Broadly, the clearance is the volume of plasma or blood freed of the substance per unit of time. High values mean efficient removal, low ones inefficient removal. As for `CC1(C)CCC(NC(=O)c2cc3c(Cl)cc(Cl)cc3[nH]2)CC1`, the half-life is 5.96 h in [6], 8.14 h in [10] and 5.25 h in series [12]. The molecule further displayed an AUC(0-t) in series [7] of 70.3 µM·h. The bioavailability in [8] came to 53%. In series [9], this molecule had a Cmax of 3.51 µM. The same molecule showed an MIC50 in series [1] of 0.015 µM (≈ 0.00509 µg/mL). The microsomal CLint came out at 139 µL/min/mg in [2], 59 µL/min/mg in [3] and 13 µL/min/mg in series [5]. Further, the values for the FC in series [11] and in series [15] were 4.79 and 2.6, respectively. The molecule further came in with a solubility (thermodynamic) at 24 h in series [4] of under 4 µM. Further, the clearance in series [13] was 18.1 mL/min/kg. Moreover, the AUC(0-t) at 24 h in [14] was 33.9 µM·h. In addition, in the series on THP-1, the Activity was over 20 µM. Also, in series [16], the Vd is 4.11 L/kg.
In the case of `CC1(C)CCC(NC(=O)c2cc3c(F)cc(F)cc3[nH]2)CC1`, the figures for the half-life in series [6] and in series [12] were 5.18 h and 4.47 h, respectively. Further, in series [8], the bioavailability was found to be 51%. The molecule further yielded a Cmax in series [9] of 4.21 µM. In series [1], the MIC50 amounted to 0.023 µM (≈ 0.00705 µg/mL). The microsomal CLint came to 87 µL/min/mg in [2], 3.4 µL/min/mg in [3] and 132 µL/min/mg in series [5]. Also, the FC in [11] amounted to 4.6; in series [15], 2.4. Besides, in series [4], the solubility (thermodynamic) at 24 h is under 4 µM. Also, the clearance in [13] amounted to 18.7 mL/min/kg. The molecule also returned an AUC(0-t) at 24 h in series [14] of 35.5 µM·h. The Vd in series [16] stood at 2.24 L/kg.
On to `CC1CCC(NC(=O)c2cc3c(F)cc(Cl)cc3[nH]2)CC1` (stereo not given), for which the MIC50 in series [1] was 0.19 µM (≈ 0.0587 µg/mL). The same molecule displayed a solubility (thermodynamic) at 24 h in [4] of under 4 µM. In addition, the microsomal CLint in [5] amounted to 28 µL/min/mg.
The matching figures for `C[C@H]1CC[C@H](NC(=O)c2cc3c(F)cc(F)cc3[nH]2)CC1`: 0.16 µM (≈ 0.0468 µg/mL), under 4 µM and 149 µL/min/mg.
In turn, `C[C@H]1CCCC[C@H]1NC(=O)c1cc2c(Cl)cc(Cl)cc2[nH]1` came in with an MIC50 in series [1] of 0.053 µM (≈ 0.0172 µg/mL). In addition, the solubility (thermodynamic) at 24 h in [4] was under 4 µM. For the same molecule, in [5], the microsomal CLint was found to be 89 µL/min/mg.
`C[C@H]1CCCC[C@H]1NC(=O)c1cc2c(F)cc(F)cc2[nH]1` gave an MIC50 in [1] of 0.28 µM (≈ 0.0819 µg/mL). Further, the thermodynamic solubility at 24 h in [4] is under 4 µM. In [5], the microsomal CLint came to 660 µL/min/mg.
`C[C@H]1CC[C@H](NC(=O)c2cc3c(Cl)cc(Cl)cc3[nH]2)CC1`: the AUC(0-t) in series [7] stood at 89.1 µM·h. Also, the MIC50 in series [1] was found to be 0.14 µM (≈ 0.0455 µg/mL). In addition, the half-life in series [10] was 5.29 h. The microsomal CLint in series [2] was 30.5 µL/min/mg; in series [3], 10 µL/min/mg; in [5], 3.4 µL/min/mg. For the same molecule, the FC in series [11] worked out at 0.88. The solubility (thermodynamic) at 24 h in [4] is under 4 µM. Further, in the series with THP-1, the Activity was over 20 µM.
In series [1], `CC1CCC(NC(=O)c2cc3c(F)cc(F)cc3[nH]2)CC1` (stereo not given) returned an MIC50 of 0.3 µM (≈ 0.0877 µg/mL). For the same molecule, the thermodynamic solubility at 24 h in [4] is under 4 µM. Moreover, the microsomal CLint in series [5] was determined as 866 µL/min/mg.
Regarding `CC1CCC(NC(=O)c2cc3c(Cl)cc(Cl)cc3[nH]2)CC1` (stereo not given), the half-life was 4.2 h in [6] and 6.89 h in series [12]. The same molecule came in with a bioavailability in series [8] of 48%. Moreover, the peak level in series [9] (Cmax) was 7.23 µM. Moreover, the MIC50 in [1] stood at 0.15 µM (≈ 0.0488 µg/mL). The molecule further came in with a solubility (thermodynamic) at 24 h in [4] of under 4 µM. Besides, the microsomal CLint in series [5] turned out to be 37 µL/min/mg. In series [13], this molecule yielded a clearance of 20.1 mL/min/kg. The same molecule yielded an AUC(0-t) at 24 h in [14] of 30.4 µM·h. For the same molecule, in [16], the Vd was 2.2 L/kg.
For `Cc1cc(C)c2cc(C(=O)N[C@@H]3CCCC[C@@H]3C)[nH]c2c1`, the MIC50 in series [1] was determined as 0.079 µM (≈ 0.0225 µg/mL). Moreover, the Ratio in series [17] is 4. The molecule further had a thermodynamic solubility at 24 h in series [4] of under 4 µM. Also, the microsomal CLint in series [5] was determined as 433 µL/min/mg.
As for `CC[C@@H](CO)NCCN[C@@H](CC)CO`, the result in series [18] was Active.
